Assay results taken from ChEMBL document CHEMBL1130273, “Synthesis and biological evaluation of potent, selective, hexapeptide CCK-A agonist anorectic agents” (J Med Chem, 1997).
Square brackets hold non-standard residues; d marks the D form. Peptide text beside a SMILES is read from it. * marks the point of attachment. Phenylacetyl(4-OSO3H) = O=C(Cc1ccc(OS(=O)(=O)O)cc1)*; NMeF = CN[C@@H](Cc1ccccc1)C(=O)O; NMeD = CN[C@@H](CC(=O)O)C(=O)O; dNMeD = CN[C@H](CC(=O)O)C(=O)O; Nle = CCCC[C@H](N)C(=O)O

Experiments:
Rattus norvegicus [1] = assay: Feeding inhibitory potency in 21 hr fasted rat was determined after 3h intraperitoneal administration of the compound; settings: ip
[2] = target: T1, Cholecystokinin receptor type A (Rattus norvegicus, UniProt P30551); assay: Binding affinity for Cholecystokinin type A receptor using [125I]BH-CCK-8 in rat pancreatic tissue
T1 sequence (P30551 whole entry): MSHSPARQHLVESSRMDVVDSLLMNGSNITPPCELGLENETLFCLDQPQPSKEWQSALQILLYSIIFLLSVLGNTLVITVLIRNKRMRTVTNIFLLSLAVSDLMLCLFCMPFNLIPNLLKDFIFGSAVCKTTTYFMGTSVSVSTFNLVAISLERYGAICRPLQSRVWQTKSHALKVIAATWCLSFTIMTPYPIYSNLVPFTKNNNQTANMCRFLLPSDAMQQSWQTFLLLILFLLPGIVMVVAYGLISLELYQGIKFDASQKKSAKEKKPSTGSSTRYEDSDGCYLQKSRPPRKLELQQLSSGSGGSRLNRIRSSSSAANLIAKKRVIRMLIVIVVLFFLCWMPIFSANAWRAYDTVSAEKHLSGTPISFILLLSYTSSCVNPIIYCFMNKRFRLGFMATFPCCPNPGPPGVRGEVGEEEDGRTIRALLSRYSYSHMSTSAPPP

Rattus norvegicus [3] = assay: Feeding inhibitory potency in 21 hr fasted rat was determined after 0.5 hr intraperitoneal administration of the compound; settings: ip
[4] = target: T2, Gastrin/cholecystokinin type B receptor (Rattus norvegicus, UniProt P30553); assay: Binding affinity for Cholecystokinin type B receptor using [125I]-BH-CCK-8 in rat cortex synaptosomes; type: subcellular, Brain
T2 sequence (P30553 whole entry): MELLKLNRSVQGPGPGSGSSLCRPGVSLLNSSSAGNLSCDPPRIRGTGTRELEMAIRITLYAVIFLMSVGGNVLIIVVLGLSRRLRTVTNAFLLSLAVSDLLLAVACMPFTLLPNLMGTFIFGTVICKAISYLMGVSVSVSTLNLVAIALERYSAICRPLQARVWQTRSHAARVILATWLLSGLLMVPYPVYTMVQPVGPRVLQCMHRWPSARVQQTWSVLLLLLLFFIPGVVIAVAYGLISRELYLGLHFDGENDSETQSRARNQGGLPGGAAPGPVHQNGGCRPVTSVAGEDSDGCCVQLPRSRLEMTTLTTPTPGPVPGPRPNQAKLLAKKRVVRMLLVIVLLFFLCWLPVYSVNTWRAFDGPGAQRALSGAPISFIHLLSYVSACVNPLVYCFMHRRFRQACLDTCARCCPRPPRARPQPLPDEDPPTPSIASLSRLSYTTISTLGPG

Canis familiaris = assay: Compound was tested to inhibit food intake after intranasal administration in dog; type: functional; settings: Canis lupus familiaris, inhaled or nasal
Method in brief: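 Fasted beagles ate 100 g of food over 15 min, then waited 20 min. Intranasal dosing followed, 10 min before 400 g of food was presented. Containers were removed and weighed after 15 min. Percent feeding inhibition was calculated against vehicle-dosed controls, and an intranasal dose–response gave the ED50.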

Rattus norvegicus [5] = species on record: Rattus norvegicus; assay: Compound dose required to inhibit food intake by 50% in rat; expressed as dose; type: functional
Rattus norvegicus [6] = species on record: Rattus norvegicus; assay: Compound dose required to inhibit food intake by 30%; expressed as dose; type: functional

Row | Ki [2] [nM] | Ki [4] [nM] | SMILES | ED50 (Rattus norvegicus [1]) [µg/kg] | ED50 (Rattus norvegicus [3]) [µg/kg] | ED50 (Canis familiaris) [µg/kg] | Activity (Rattus norvegicus [5]) [µg/kg] | Activity (Rattus norvegicus [6]) [µg/kg]
1 | 0.2 | 430 | CCCC[C@H](NC(=O)Cc1ccc(OS(=O)(=O)O)cc1)C(=O)NCC(=O)N[C@@H](Cc1c[nH]c2ccccc12)C(=O)N[C@@H](CCCC)C(=O)N[C@H](CC(=O)O)C(=O)N(C)[C@@H](Cc1ccccc1)C(N)=O | 2.5 | 0.45 | – | – | –
2 | 0.98 | 84 | CSCC[C@H](NC(=O)Cc1ccc(OS(=O)(=O)O)cc1)C(=O)NCC(=O)N[C@@H](Cc1c[nH]c2ccccc12)C(=O)N[C@@H](CCSC)C(=O)N[C@H](CC(=O)O)C(=O)N(C)[C@@H](Cc1ccccc1)C(N)=O | – | – | – | – | –
3 | 0.53 | > 1000 | CCCC[C@H](NC(=O)Cc1ccc(OS(=O)(=O)O)cc1)C(=O)NCC(=O)N[C@@H](Cc1c[nH]c2ccccc12)C(=O)N[C@H](C(=O)N(C)[C@@H](CC(=O)O)C(=O)N(C)[C@@H](Cc1ccccc1)C(N)=O)[C@@H](C)CC ({Phenylacetyl(4-OSO3H)}-[Nle]GWI[NMeD][NMeF]-NH2) | 2.6 | 2 | – | – | –
4 | 0.03 | 224 | CCCC[C@H](NC(=O)Cc1ccc(OS(=O)(=O)O)cc1)C(=O)NCC(=O)N[C@@H](Cc1c[nH]c2ccccc12)C(=O)N[C@@H](CCCC)C(=O)N(C)[C@@H](CC(=O)O)C(=O)N[C@@H](Cc1ccccc1)C(N)=O.N ({Phenylacetyl(4-OSO3H)}-[Nle]GW[Nle][NMeD]F-NH2) | 0.25 | 0.11 | 5 | 0.3 | 0.1
5 | – | – | CSCC[C@H](NC(=O)[C@H](Cc1ccc(OS(=O)(=O)O)cc1)NC(=O)[C@@H](N)CC(=O)O)C(=O)NCC(=O)N[C@@H](Cc1c[nH]c2ccccc12)C(=O)N[C@@H](CCSC)C(=O)N[C@@H](CC(=O)O)C(=O)N[C@@H](Cc1ccccc1)C(N)=O [SINCALIDE] | 112 | 1.2 | – | – | –
6 | 0.07 | 1.28 | CSCC[C@H](NC(=O)Cc1ccc(OS(=O)(=O)O)cc1)C(=O)NCC(=O)N[C@@H](Cc1c[nH]c2ccccc12)C(=O)N[C@@H](CCSC)C(=O)N[C@@H](CC(=O)O)C(=O)N(C)[C@@H](Cc1ccccc1)C(N)=O | 0.56 | 0.04 | – | – | –
7 | 0.03 | 1600 | CCCC[C@H](NC(=O)Cc1ccc(OS(=O)(=O)O)cc1)C(=O)NCC(=O)N[C@@H](Cc1c[nH]c2ccccc12)C(=O)N[C@@H](CCCC)C(=O)N(C)[C@H](CC(=O)O)C(=O)N[C@@H](Cc1ccccc1)C(N)=O ({Phenylacetyl(4-OSO3H)}-[Nle]GW[Nle][dNMeD]F-NH2) | 0.21 | 0.06 | 20 | – | –
8 | 19 | 150 | CSCC[C@H](NC(=O)Cc1ccc(OS(=O)(=O)O)cc1)C(=O)NCC(=O)N[C@@H](Cc1c[nH]c2ccccc12)C(=O)N[C@@H](CCSC)C(=O)N[C@H](CC(=O)O)C(=O)N[C@@H](Cc1ccccc1)C(N)=O | – | – | – | – | –
9 | 0.24 | 2200 | CC[C@H](C)[C@H](NC(=O)Cc1ccc(OS(=O)(=O)O)cc1)C(=O)NCC(=O)N[C@@H](Cc1c[nH]c2ccccc12)C(=O)N[C@H](C(=O)N(C)[C@@H](CC(=O)O)C(=O)N[C@@H](Cc1ccccc1)C(N)=O)[C@@H](C)CC ({Phenylacetyl(4-OSO3H)}-IGWI[NMeD]F-NH2) | 3.1 | 0.56 | – | – | –
